From ChEMBL document CHEMBL4251624, “Synthesis of podophyllotoxin linked β-carboline congeners as potential anticancer agents and DNA topoisomerase II inhibitors” (Eur J Med Chem, 2018)
pIC50: −log10 of the molar value.

Key:
MDA-MB-231 = experiment: Cytotoxicity against human MDA-MB-231 cells after 48 hrs by MTT assay; type: functional, cell-based; settings: MDA-MB-231, 48 h
How it was run: (§1)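 MTT assay. Cells seeded at 1×10^4 per well in DMEM or MEM with 10% FBS and grown 24 h at 37 °C under CO2. Compounds added for 48 h, then MTT (5 mg/mL stock) for 4 h. Formazan dissolved in DMSO and read at 570 nm. IC50 is the average of three independent experiments.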

DU-145 = experiment: Cytotoxicity against human DU145 cells after 48 hrs by MTT assay; type: functional, cell-based; settings: DU-145, 48 h; how it was run: as §1
HeLa = experiment: Cytotoxicity against human HeLa cells after 48 hrs by MTT assay; type: functional, cell-based; how it was run: as §1
HEK293 = experiment: Cytotoxicity against HEK293 cells after 48 hrs by MTT assay; type: cell-based; settings: Homo sapiens, HEK293, 48 h; how it was run: as §1
HT-29 = experiment: Cytotoxicity against human HT-29 cells after 48 hrs by MTT assay; type: functional, cell-based; settings: HT-29, 48 h; how it was run: as §1
A549 = experiment: Cytotoxicity against human A549 cells after 48 hrs by MTT assay; type: functional, cell-based; settings: A549, 48 h; how it was run: as §1

`COc1cc([C@@H]2c3cc4c(cc3[C@@H](NC(=O)c3cc5c([nH]c6ccccc65)c(-c5ccc(F)cc5)n3)[C@H]3COC(=O)[C@H]23)OCO4)cc(OC)c1OC` gave a pIC50 (MDA-MB-231) of 4.97, a pIC50 (DU-145) of 5.29 and a pIC50 (HeLa) of 4.81. The pIC50 (HEK293) was 3.96, the pIC50 (HT-29) was 4.94 and the pIC50 (A549) was 4.99.
`COc1cc([C@@H]2c3cc4c(cc3[C@@H](NC(=O)c3cc5c([nH]c6ccccc65)c(-c5ccc(Cl)cc5)n3)[C@H]3COC(=O)[C@H]23)OCO4)cc(OC)c1OC` showed a pIC50 (MDA-MB-231) of 5.41, a pIC50 (DU-145) of 5.58 and a pIC50 (HeLa) of 5.18. The pIC50 (HEK293) was 4.23, the pIC50 (HT-29) was 5.24 and the pIC50 (A549) was 5.40.
`COc1cc([C@@H]2c3cc4c(cc3[C@@H](NC(=O)c3cc5c([nH]c6ccccc65)c(-c5ccc6c(c5)OCO6)n3)[C@H]3COC(=O)[C@H]23)OCO4)cc(OC)c1OC` gave a pIC50 (MDA-MB-231) of 4.46, a pIC50 (DU-145) of 4.84 and a pIC50 (HeLa) of 4.82. It also gave a pIC50 (HEK293) of 4.15, a pIC50 (HT-29) of 4.51 and a pIC50 (A549) of 4.66.
With `COc1cc([C@@H]2c3cc4c(cc3[C@@H](NC(=O)c3cc5c([nH]c6ccccc65)c(-c5cccc(Oc6ccccc6)c5)n3)[C@H]3COC(=O)[C@H]23)OCO4)cc(OC)c1OC` the pIC50 (MDA-MB-231) was 5.12, the pIC50 (DU-145) was 5.50 and the pIC50 (HeLa) was 4.95. For the same compound, the pIC50 (HEK293) was 3.99, the pIC50 (HT-29) was 4.99 and the pIC50 (A549) was 5.28.
For `COc1cccc2c1C(=O)c1c(O)c3c(c(O)c1C2=O)C[C@@](O)(C(=O)CO)C[C@@H]3O[C@H]1C[C@H](N)[C@H](O)[C@H](C)O1` [DOXORUBICIN], the pIC50 (MDA-MB-231) was 5.88, the pIC50 (DU-145) was 5.73 and the pIC50 (HT-29) was 5.85. It also gave a pIC50 (A549) of 5.77.
For `COc1cc([C@@H]2c3cc4c(cc3[C@@H](NC(=O)c3cc5c([nH]c6ccccc65)c(-c5cccnc5)n3)[C@H]3COC(=O)[C@H]23)OCO4)cc(OC)c1OC`, the pIC50 (MDA-MB-231) was 5.52, the pIC50 (DU-145) was 5.70 and the pIC50 (HeLa) was 5.33. It also gave a pIC50 (HEK293) of 4.07, a pIC50 (HT-29) of 5.20 and a pIC50 (A549) of 5.59.
`COc1cc([C@@H]2c3cc4c(cc3[C@@H](NC(=O)c3cc5c([nH]c6ccccc65)c(-c5cccc(Cl)c5)n3)[C@H]3COC(=O)[C@H]23)OCO4)cc(OC)c1OC` showed a pIC50 (MDA-MB-231) of 5.48, a pIC50 (DU-145) of 5.62 and a pIC50 (HeLa) of 5.22. For the same compound, the pIC50 (HEK293) was 3.88, the pIC50 (HT-29) was 5.28 and the pIC50 (A549) was 5.50.
Work on `COc1ccc(-c2nc(C(=O)N[C@@H]3c4cc5c(cc4[C@@H](c4cc(OC)c(OC)c(OC)c4)[C@H]4C(=O)OC[C@@H]43)OCO5)cc3c2[nH]c2ccccc23)cc1OC` yielded a pIC50 (MDA-MB-231) of 4.81, a pIC50 (DU-145) of 5.04 and a pIC50 (HeLa) of 4.87. It also gave a pIC50 (HEK293) of 4.05, a pIC50 (HT-29) of 4.84 and a pIC50 (A549) of 4.90.
Work on `COc1cc([C@@H]2c3cc4c(cc3[C@@H](NC(=O)c3cc5c([nH]c6ccccc65)c(-c5ccccc5)n3)[C@H]3COC(=O)[C@H]23)OCO4)cc(OC)c1OC` yielded a pIC50 (MDA-MB-231) of 5.59, a pIC50 (DU-145) of 5.77 and a pIC50 (HeLa) of 5.28. It also gave a pIC50 (HEK293) of 4.12, a pIC50 (HT-29) of 5.16 and a pIC50 (A549) of 5.70.
